ChEMBL document CHEMBL5257087, “Anti-inflammatory Activity of Tanshinone-Related Diterpenes from Perovskia artemisioides Roots” (2023)
Active and inactive are the calls of the source. No cut-off for these calls is given here.

Key:
[1] = system: J774.A1; experiment: Antiproliferative activity against mouse J774.A1 cells assessed as reduction in cell viability at 100 uM incubated for 24 hrs by MTT assay; type: functional, cell-based
Procedure, shortened: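 J774A.1 cells at 5 × 10^4 cells/well adhered 3 h, then were incubated 24 h with compound serial dilutions (100–12.5 μM). MTT (5 mg/mL stock) was added for 3 h, formazan dissolved in DMSO, and OD read at 570 nm. The value is the % dead cells, 100 − [(OD treated/OD control) × 100]. 6-Mercaptopurine (1 μM) was the reference. At least three experiments, each in triplicate.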

[2] = system: J774.A1; experiment: Antiinflammatory activity in mouse J774.A1 macrophages assessed as inhibition of LPS-induced NO production at 12.5 to 50 uM preincubated for 1 hr followed by LPS stimulation and measured after 24 hrs by griess reagent based assay; type: functional, cell-based; details: dose 12.5-50 µM, time 25.0 hrs
Procedure, shortened: (§1)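 Macrophages adhered 3 h at 5 × 10^4 cells/well, then were exposed to compound (50–12.5 μM) for 1 h before E. coli LPS (10 μg/mL) was added. After 24 h, nitrite in the medium was reacted with Griess reagent for 10 min at room temperature and absorbance read at 550 nm. Values are in μM from a sodium nitrite standard curve. L-NAME (1 μM) served as reference. Data are mean ± SEM, n ≥ 3, triplicate.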

[3] = system: J774.A1; experiment: Antiinflammatory activity in mouse J774.A1 macrophages assessed as inhibition of LPS-induced iNOS expression at 12.5 to 50 uM preincubated for 1 hr followed by LPS stimulation and measured after 24 hrs by cytofluorimetry analysis; type: functional, cell-based; details: dose 12.5-50 µM, time 25.0 hrs
Procedure, shortened: (§2)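 J774A.1 cells plated at 5 × 10^4 cells/well and allowed to adhere 3 h at 37 °C. Compounds were added 1 h before and then together with E. coli LPS (10 μg/mL) for 24 h. Cells were fixed and permeabilized, then stained with anti-iNOS or anti-COX-2 and a secondary antibody. Read as mean fluorescence intensity by flow cytometry. Indomethacin (1 μM) served as positive control. At least three independent experiments, each in triplicate.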

[4] = system: J774.A1; experiment: Antiinflammatory activity in mouse J774.A1 macrophages assessed as inhibition of LPS-induced COX2 expression at 12.5 to 50 uM preincubated for 1 hr followed by LPS stimulation and measured after 24 hrs by cytofluorimetry analysis; type: functional, cell-based; details: dose 12.5-50 µM, time 25.0 hrs; procedure, shortened: as §2
[5] = system: J774.A1; experiment: Antiinflammatory activity in mouse J774.A1 macrophages assessed as inhibition of LPS-induced COX2 expression at 1 uM preincubated for 1 hr followed by LPS stimulation and measured after 24 hrs by cytofluorimetry analysis; type: functional; details: time 25 hrs; procedure, shortened: as §2
[6] = system: J774.A1; experiment: Antiinflammatory activity in mouse J774.A1 macrophages assessed as reduction in LPS-induced nitrite production at 12.5 to 50 uM preincubated for 1 hr followed by LPS stimulation and measured after 24 hrs by griess reagent based assay; type: functional, cell-based; details: dose 12.5-50 µM, time 25.0 hrs; procedure, shortened: as §1
[7] = system: J774.A1; experiment: Antioxidant activity in mouse J774.A1 macrophages assessed as inhibition of LPS-induced nitrotyrosine formation at 12.5 to 50 uM preincubated for 1 hr followed by LPS stimulation and measured after 24 hrs by cytofluorimetry analysis; type: functional, cell-based; details: dose 12.5-50 µM, time 25.0 hrs
Procedure, shortened: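 Cells were pretreated 1 h with compound (50–12.5 μM), then LPS (10 μg/mL) was added for 24 h. Cells were harvested, PBS-washed, fixed 20 min and permeabilized 30 min. They were stained 30 min with rabbit anti-nitrotyrosine, then 30 min with secondary antibody. Mean fluorescence intensity was read by flow cytometry. L-NAME and indomethacin (1 μM each) were positive controls. Mean ± SEM of at least three experiments, each in triplicate.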

[8] = system: J774.A1; experiment: Antioxidant activity in mouse J774.A1 macrophages assessed as inhibition of LPS-induced intracellular ROS production at 12.5 to 50 uM preincubated for 1 hr followed by LPS stimulation and measured after 24 hrs by DCFH2-DA probe based fluorescence analysis; type: functional, cell-based; details: dose 12.5-50 µM, time 25.0 hrs
Procedure, shortened: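 Macrophages (J774A.1, 5 × 10^4 cells/well, 3 h adherence) were given the compound (50–12.5 µM) 1 h before and during LPS (10 µg/mL). After 24 h cells were collected and washed twice in PBS, then loaded with 10 µM H2DCF-DA in PBS at 37 °C for 15 min. DCF fluorescence was read by flow cytometry as mean fluorescence intensity versus LPS alone. Means ± SEM, ≥3 independent experiments, each in triplicate.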

[9] = system: J774.A1; experiment: Antioxidant activity in mouse J774.A1 macrophages assessed as inhibition of LPS-induced nitrotyrosine formation at 25 to 50 uM preincubated for 1 hr followed by LPS stimulation and measured after 24 hrs by cytofluorimetry analysis; type: functional, cell-based; details: dose 25-50 µM, time 25.0 hrs
Procedure, shortened: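 J774A.1 cells (5 × 10^4 cells/well, 3 h adherence) were pretreated with compound (50–12.5 µM) for 1 h, then LPS (10 µg/mL) was added. After 24 h cells were PBS-washed, fixed for 20 min and permeabilized for 30 min. Rabbit anti-nitrotyrosine and secondary antibody were each applied for 30 min. Read-out was flow-cytometric mean fluorescence intensity versus LPS alone. Means ± SEM, ≥3 independent experiments, each in triplicate.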

[10] = system: J774.A1; experiment: Antiinflammatory activity in mouse J774.A1 macrophages assessed as inhibition of LPS-induced NO production at 1 uM preincubated for 1 hr followed by LPS stimulation and measured after 24 hrs by griess reagent based assay; type: functional; details: time 25 hrs
Procedure, shortened: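 Murine J774A.1 cells (DMEM, 10% FBS) were plated at 5 × 10^4 cells/well and allowed to adhere for 3 h at 37 °C in 5% CO2. They were exposed to the agent in fresh medium for 1 h, then to E. coli LPS at 10 µg/mL for 24 h. Medium nitrite was measured with Griess reagent (10 min, room temperature, A550) and converted to µM against a sodium nitrite standard. Means ± SEM, ≥3 independent experiments, each in triplicate.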

[11] = system: J774.A1; experiment: Antiinflammatory activity in mouse J774.A1 macrophages assessed as inhibition of LPS-induced iNOS expression at 1 uM preincubated for 1 hr followed by LPS stimulation and measured after 24 hrs by cytofluorimetry analysis; type: functional; details: time 25 hrs
Procedure, shortened: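 J774A.1 cells were plated at 5 × 10^4 cells/well and allowed to adhere for 3 h. The agent was added 1 h before LPS (10 µg/mL) and kept during stimulation; cells were harvested after 24 h. Cells were washed in PBS, fixed for 20 min and permeabilized for 30 min. Anti-iNOS primary and secondary antibodies were each applied for 30 min. Read-out was flow-cytometric mean fluorescence intensity versus LPS alone. Means ± SEM, ≥3 independent experiments, each in triplicate.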

SMILES | Activity [1] | inhibition [2] | inhibition [3] | inhibition [4] | also measured
CC(C)c1cc2c(cc1O)[C@@]1(C)CCCC(C)(C)C1=C(O)C2=O | Active | Active | Active | Active | 
Cc1cc2ccc3c(c2cc(O)c1=O)CCCC3(C)C | Active |  |  |  | 
CC(C)/C(=C/c1ccc2c3c1C(=O)O[C@H]3CCC2(C)C)C(=O)O |  | Active | Active | Active | 
COC(=O)/C(=C\c1ccc2c3c1C(=O)O[C@H]3CCC2(C)C)C(C)C | Active | Active | Active | Active | 
CC(C)C1=CC2=C(C(=O)C1=O)[C@@]1(C)CCCC(C)(C)C1C[C@@H]2O (stereo not given in full) | Active |  |  |  | 
C[C@H]1CO[C@]2(C1)OC(=O)c1cc3c(cc12)CC(C)(C)CC3 | Active |  |  |  | 
CC(C)c1cc2c(cc1O)[C@@]1(CO)CCCC(C)(C)[C@@H]1CC2 | Active | Active | Active | Active | 
COc1ccc2c(c1)c(CC(=O)O)c(C)n2C(=O)c1ccc(Cl)cc1 [INDOMETHACIN] |  |  |  |  | inhibition at 1 µM [5]: 47.8%
Cc1coc2c1C(=O)C(=O)c1c-2ccc2c1C(=O)CCC2(C)C |  | Active | Active | Active | Activity [6]: Active; inhibition [7]: Active; inhibition [8]: Active
C[C@H]1COC2=C1C(=O)C(=O)c1c2ccc2c1CCCC2(C)C | Active | Active | Active | Active | inhibition [9]: Active; inhibition [8]: Active
COC(=O)[C@@H](N)CCCNC(=N)N[N+](=O)[O-] |  |  |  |  | inhibition at 1 µM [10]: 51.2%; inhibition at 1 µM [11]: 47.1%
CC(C)c1cc2ccc3c(c2oc1=O)CCCC3(C)C | Active |  |  |  | 
CC(C)c1cc2ccc3c(c2c(O)c1O)C(=O)CCC3(C)C | Active |  |  |  | 
